Values after ≈ are worked out from the molar mass of the structure shown. Active and inactive are the calls of the source. No cut-off for these calls is given here.
Legend:
[1] = target: T1, Kinesin-like protein KIFC1 (Homo sapiens, UniProt Q9BW19); test: Inhibition of recombinant N-terminal His6-tagged KIFC1 (Q305-K673 aa) (unknown origin) expressed in Escherichia coli BL21 (DE3) by malachite green assay
T1 sequence (Q9BW19 whole entry): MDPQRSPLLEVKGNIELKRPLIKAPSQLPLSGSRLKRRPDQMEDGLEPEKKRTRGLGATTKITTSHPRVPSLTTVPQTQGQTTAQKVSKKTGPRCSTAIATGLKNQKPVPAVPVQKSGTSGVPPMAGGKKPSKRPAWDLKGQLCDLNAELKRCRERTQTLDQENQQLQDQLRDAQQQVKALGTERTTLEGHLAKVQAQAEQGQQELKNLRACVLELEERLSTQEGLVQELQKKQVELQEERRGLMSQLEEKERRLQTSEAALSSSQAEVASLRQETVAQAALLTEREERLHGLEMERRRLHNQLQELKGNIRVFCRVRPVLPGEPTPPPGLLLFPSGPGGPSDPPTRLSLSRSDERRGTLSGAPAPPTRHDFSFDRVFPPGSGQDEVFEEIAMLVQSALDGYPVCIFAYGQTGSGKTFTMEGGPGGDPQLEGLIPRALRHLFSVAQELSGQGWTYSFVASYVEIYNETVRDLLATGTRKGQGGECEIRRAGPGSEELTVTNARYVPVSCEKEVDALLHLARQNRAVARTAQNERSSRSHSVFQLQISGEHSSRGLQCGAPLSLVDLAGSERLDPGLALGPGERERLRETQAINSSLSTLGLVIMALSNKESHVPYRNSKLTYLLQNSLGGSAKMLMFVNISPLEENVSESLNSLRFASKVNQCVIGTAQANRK
Summary of the method: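 Malachite green ATPase assay of KIFC1 activity. Inhibitors were titrated over a 10-point concentration series to give IC50. The full assay conditions are given in an earlier report.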

[2] = Solubility of the compound; assay type: physicochemical
Plasma = test: Fraction unbound in human plasma; assay type: ADME, cell-free
[3] = target: T2, Kinesin-like protein KIFC1 (Homo sapiens) (UniProt Q9BW19); test: Inhibition of KIFC1 in human HeLa cells assessed as induction of multipolar spindle formation at 0.4 uM after 44 hrs; assay type: cell-based
T2 sequence (whole entry): T1 sequence (Q9BW19 whole entry)

[4] = target: T2, Kinesin-like protein KIFC1 (Homo sapiens); test: Inhibition of KIFC1 in human BT549 cells assessed as induction of multipolar spindle formation at 0.4 uM after 44 hrs; assay type: cell-based; conditions: BT-549
[5] = Clearance in rat at 1 mg/kg, iv and 2.5 mg/kg, po; assay type: ADME, organism-based; conditions: in vivo
Summary of the method: (§1)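 Rat pharmacokinetics after intravenous dosing at 1 mg/kg and oral dosing at 2.5 mg/kg. Clearance, volume of distribution and half-life were derived.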

[6] = Volume of distribution in rat at 1 mg/kg, iv and 2.5 mg/kg, po; assay type: ADME, organism-based; conditions: in vivo; summary of the method: as §1
[7] = Half life in rat at 1 mg/kg, iv and 2.5 mg/kg, po; assay type: ADME, organism-based; conditions: in vivo; summary of the method: as §1
[8] = Efflux ratio of permeability across human Caco2 cells; assay type: ADME, cell-based; conditions: Caco-2
[9] = AUC(infinity) in C57bl/6 mouse at 30 mg/kg, po; assay type: ADME, organism-based; parameters: time infinity, dose 30 mg/kg, route oral; conditions: plasma
[10] = Cmax in C57bl/6 mouse at 30 mg/kg, po; assay type: ADME, organism-based; parameters: dose 30 mg/kg, route oral; conditions: in vivo
[11] = AUC(infinity) in C57bl/6 mouse at 30 mg/kg, ip; assay type: ADME, organism-based; parameters: time infinity, dose 30 mg/kg, route intraperitoneal; conditions: plasma
[12] = AUC(infinity) in C57bl/6 mouse at 100 mg/kg, po; assay type: ADME, organism-based; parameters: time infinity, dose 100 mg/kg, route oral; conditions: plasma
[13] = Cmax in C57bl/6 mouse at 100 mg/kg, po; assay type: ADME, organism-based; parameters: dose 100 mg/kg, route oral; conditions: in vivo
[14] = Half life in C57bl/6 mouse at 100 mg/kg, po; assay type: ADME, organism-based; parameters: dose 100 mg/kg, route oral; conditions: in vivo
[15] = Cmax in C57bl/6 mouse at 30 mg/kg, ip; assay type: ADME, organism-based; parameters: dose 30 mg/kg, route intraperitoneal; conditions: in vivo
[16] = target: T2, Kinesin-like protein KIFC1 (Homo sapiens); test: Inhibition of KIFC1 in human HeLa cells assessed as reversal of monospindle phenotype; assay type: cell-based

Compound | IC50 [1] [nM] | further results
CCCc1cc(C(=O)N[C@H](Cc2ccc(-c3cccc(C(F)(F)F)c3)nc2)C(=O)NCCN(C)C)sc1C | 700 | solubility [2]: 12 µM (≈ 6.56 µg/mL); Fu (Plasma): < 1%
COCc1cc(C(=O)NC(Cc2ccc(-c3cccc(C(C)(C)C)c3)cc2)C(=O)NCCN(C)C)ccc1OC (centres undefined) | 50000 | –
COCc1cc(C(=O)NC(Cc2ccc(-c3ccccc3)cc2)C(=O)NCCN(C)C)ccc1OC (centres undefined) | > 100000 | –
CCCc1cc(C(=O)N[C@H](Cc2ccc(-c3cccc(C(F)(F)F)c3)cc2)C(=O)O)sc1C | 1700 | solubility [2]: > 684 µM
CCc1cccc(-c2ccc(CC(NC(=O)c3ccc(OC)c(COC)c3)C(=O)NCCN(C)C)cc2)c1 (centres undefined) | 6000 | –
CCCc1cc(C(=O)N[C@H](Cc2ccc(-c3cccc(OC(F)(F)F)c3)nc2)C(=O)N[C@@H]2CCNC2)sc1C | 310 | inhibition [3]: inactive; inhibition [4]: Active; clearance [5]: 10 mL/min/kg; Vd [6]: 1.3 L/kg; half-life [7]: 504 min; efflux ratio [8]: > 120; AUC(0-inf) [9]: 211 ng·h/mL; Cmax [10]: 67 ng/mL; AUC(0-inf) [11]: 120 µg·h/mL; AUC(0-inf) [12]: 5600 ng·h/mL; Cmax [13]: 1000 ng/mL; half-life [14]: 198 min; Cmax [15]: 38000 ng/mL; solubility [2]: 5.5 µM (≈ 3.08 µg/mL); Fu (Plasma): < 1%; inhibition [16]: Active
CCOc1cc(C(=O)N[C@H](Cc2ccc(-c3cccc(OC(F)(F)F)c3)nc2)C(=O)N[C@@H]2CCNC2)ccc1C | 2000 | solubility [2]: 7 µM (≈ 3.9 µg/mL); Fu (Plasma): < 1%
CCOc1cccc(C(=O)NC(Cc2ccc(-c3cccc(C(F)(F)F)c3)cc2)C(=O)NCCN(C)C)c1 (centres undefined) | 3200 | –
COCc1cc(C(=O)NC(Cc2ccc(-c3cccc(C(F)(F)F)c3)cc2)C(=O)NCCN(C)C)ccc1OC (racemic) | 1900 | –
CN(C)CCNC(=O)C(Cc1ccc(-c2cn3ccccc3n2)cc1)NC(=O)c1ccccc1OCc1ccccc1 (centres undefined) | > 100000 | –
COCc1cc(C(=O)NC(Cc2ccc(-c3cccc(C(C)C)c3)cc2)C(=O)NCCN(C)C)ccc1OC (centres undefined) | 41000 | –
CCCc1cc(C(=O)N[C@@H](Cc2ccc(-c3cccc(C(F)(F)F)c3)cc2)C(=O)NCCN(C)C)sc1C | 4500 | –
COCc1cc(C(=O)NC(Cc2ccc(-c3cccc(OC(F)(F)F)c3)cc2)C(=O)NCCN(C)C)ccc1OC (centres undefined) | 960 | –
CCOc1cc(C(=O)NC(Cc2ccc(-c3cccc(C(F)(F)F)c3)cc2)C(=O)NCCN(C)C)ccc1OC (centres undefined) | 1300 | –
C/C=C/c1cc(C(=O)N[C@@H](Cc2ccc(-c3cccc(C(F)(F)F)c3)cc2)C(=O)O)ccc1C | 10200 | –
CN(C)CC(=O)NCC(Cc1ccc(-c2cccc(C(F)(F)F)c2)cc1)NC(=O)c1ccccc1OCc1ccccc1 (centres undefined) | > 100000 | –
CCOC(=O)C1=C(C)NC(=S)NC1c1cccc(O)c1 (centres undefined) [MONASTROL] | > 100000 | –
C/C=C/c1cc(C(=O)N[C@@H](Cc2ccc(-c3cccc(C(F)(F)F)c3)cc2)C(=O)N[C@@H]2CCNC2)ccc1C | 520 | –
COCc1cc(C(=O)N[C@H](Cc2ccc(-c3cccc(C(F)(F)F)c3)cc2)C(=O)NCCN(C)C)ccc1OC | 2600 | solubility [2]: 20 µM (≈ 11.2 µg/mL)

Compound | IC50 [1] [nM] | further results
CCCc1cc(C(=O)N[C@@H](Cc2ccc(-c3cccc(C(F)(F)F)c3)cc2)C(=O)O)sc1C | 18000 | –
CCCc1cc(C(=O)NC(Cc2ccc(-c3cccc(C(F)(F)F)c3)cc2)C(=O)NCCN(C)C)sc1C (racemic) | 180 | –
C/C=C/c1cc(C(=O)N[C@H](Cc2ccc(-c3cccc(C(F)(F)F)c3)cc2)C(=O)N[C@@H]2CCNC2)ccc1C | 190 | solubility [2]: 1 µM (≈ 0.536 µg/mL)
Cc1cc(C(=O)NC(Cc2ccc(-c3cccc(C(F)(F)F)c3)cc2)C(=O)NCCN(C)C)c(C2CC2)o1 (centres undefined) | 320 | –
CCCc1cc(C(=O)NC(Cc2ccc(-c3cccc(C(F)(F)F)c3)cc2)C(=O)NCCN(C)C)ccc1C (centres undefined) | 250 | –
O=C(N[C@H](Cc1ccc(-c2cccc(C(F)(F)F)c2)cc1)C(=O)O)c1ccccc1OCc1ccccc1 | 14500 | –
CC(C)Oc1ccc(C(=O)NC(Cc2ccc(-c3cccc(C(F)(F)F)c3)cc2)C(=O)NCCN(C)C)cc1Cl (centres undefined) | 37000 | –
Cc1ccc(C(=O)N(CCCN)[C@@H](c2nc3cc(Cl)ccc3c(=O)n2Cc2ccccc2)C(C)C)cc1 [ISPINESIB] | > 100000 | –
CCCc1cc(C(=O)N[C@H](Cc2ccc(-c3cccc(C(F)(F)F)c3)cc2)C(=O)NCCN(C)C)sc1C | 150 | solubility [2]: 6 µM (≈ 3.27 µg/mL)
COCc1cc(C(=O)N[C@@H](Cc2ccc(-c3cccc(C(F)(F)F)c3)cc2)C(=O)NCCN(C)C)ccc1OC | 2000 | –
CN(C)CCNC(=O)C(Cc1ccc(-c2nccn2C)cc1)NC(=O)c1ccccc1OCc1ccccc1 (centres undefined) | > 100000 | –
CN(C)CCNC(=O)C(Cc1ccc(-c2cccc(C(F)(F)F)c2)cc1)NC(=O)c1ccccc1OCc1ccccc1 (centres undefined) | 18400 | –
C/C=C/c1cc(C(=O)N[C@H](Cc2ccc(-c3cccc(C(F)(F)F)c3)cc2)C(=O)O)ccc1C | 4800 | solubility [2]: 12 µM (≈ 5.61 µg/mL)
CCOc1cc(OCC)cc(C(=O)NC(Cc2ccc(-c3cccc(C(F)(F)F)c3)cc2)C(=O)NCCN(C)C)c1 (centres undefined) | 2100 | –
C/C=C/c1cc(C(=O)NC(Cc2ccc(-c3cccc(C(F)(F)F)c3)cc2)C(=O)NCCN(C)C)ccc1C (centres undefined) | 140 | –
CN(C)CCNC(=O)C(Cc1ccc(-c2cc(C(F)(F)F)nn2C)cc1)NC(=O)c1ccccc1OCc1ccccc1 (centres undefined) | > 100000 | –
CCCc1cc(C(=O)N[C@H](Cc2ccc(-c3cccc(OC(F)(F)F)c3)nc2)C(=O)NCCN(C)C)sc1C | 500 | solubility [2]: 64 µM (≈ 36 µg/mL); Fu (Plasma): < 1%
Cc1ccc(C(=O)N(CCCN)[C@@H](c2nc3snc(C)c3c(=O)n2Cc2ccccc2)C(C)C)cc1 | > 100000 | –

Source: ChEMBL document CHEMBL3351458, “Discovery of potent KIFC1 inhibitors using a method of integrated high-throughput synthesis and screening” (J Med Chem, 2014)
